Source: PubChem BioAssay
MEX-5 binding = C. elegans MEX-5 TCR-2 RNA binding activity | Q9XUB2 | MEX-5/FITC-TCR2 RNA binding, fluorescence polarization; stronger effect = lower value | activity score (negative = inhibition of binding), % at 10 µM | actives 0.38% (n = 300,000) | AID 1832;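 active means inhibition past about -25% in most replicates, and total fluorescence under double the plate's negative control median, limit read from the data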
Runt-SMMHC FRET = Runt domain-CBFb-SMMHC interaction inhibition | Cerulean-Runt/Venus-CBFb-SMMHC FRET ratio 530/480, 1 h | AID 1434 | inhibition, % at 20 µM | Q01196+Q13951 | actives 0.74% (n = 220,000);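 active means mean inhibition across duplicate retests at 20 µM reaching about 50%, limit read from the data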;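 further: inhibitors lower the FRET ratio by blocking Runt binding to CBFb-SMMHC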
RanGTP-Impb inh = disruptors of Ran-importin-beta complex formation – biochemical, FRET, CFP-Ran, YFP-importin-beta, homogeneous, primary screen. cell-free CFP-Ran/YFP-importin-beta FRET ratio. inhibition, % (no concentration beside the values). actives 1.1% (n = 300,000);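 active means more than half of the replicate wells show a fall in the fluorescence ratio signal beyond about 16%, limit read from the data, passing the limit was not always enough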
KLK7 zymogen act = activates the human kallikrein-7 zymogen | P49862 | purified proKLK7, EDANS-DABCYL substrate fluorescence; 100% is mature enzyme control, 0% vehicle | activation, % at 7 µM | actives 0.9% (n = 370,000) | AID 652039;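 active means activation above the mean of all tested compounds plus 3 SD, computed per campaign excluding outliers beyond control limits, cut at about 13% in these data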
Target sequence (P49862 whole entry, looked up): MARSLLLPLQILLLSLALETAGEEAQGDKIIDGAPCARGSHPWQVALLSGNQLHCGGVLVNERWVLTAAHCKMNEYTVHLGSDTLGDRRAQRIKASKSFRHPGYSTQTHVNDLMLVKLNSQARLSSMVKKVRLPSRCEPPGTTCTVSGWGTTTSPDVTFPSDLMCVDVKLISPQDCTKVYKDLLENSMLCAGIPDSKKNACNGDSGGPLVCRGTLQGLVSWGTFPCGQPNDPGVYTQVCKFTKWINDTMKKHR
Runt-CBFb FRET = blocks binding of human RUNX1 Runt domain to CBFb; Q01196+Q13951; Cerulean-Runt/Venus-CBFb FRET ratio 530/480, 1 h; AID 1496; actives 0.46% (n = 220,000); inhibition, % at 20 µM;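 active means inhibition over about 50% at 20 µM in the single-dose screen, limit read from the data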
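Assay system: Cerulean-Runt domain fusion protein, energy donor; Signal: fluorescence energy transfer, 422 nm excitation, 530/480 nm emission; Timing: 1 h compound exposure, room temperature; Control set: unlabeled CBFb; Medium: Tris buffer pH 7.5 with salts and BSA; Compound: single test concentration of 20 µM, 1% DMSO final; Probe or stimulus: Venus-CBFb 100 nM.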
YIC FRET counter = counter-screen YIC FRET for RanGTP-importin-beta inhibitors. shares compounds with RanGTP-Impb inh. actives 40% (n = 1,000). IC50, µM. AID 435026. Purified YIC probe, intramolecular FRET ratio YFP/CFP;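 active means fitted half-maximal inhibitory concentration no more than tenfold above the top dose tested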
Hits are given with their value; i = inactive; ? = inconclusive; nt = not tested or not shown. Most compounds without a hit are left out; they make up all but 2.1% or so of the library.

SMILES	MEX-5 binding	Runt-SMMHC FRET	RanGTP-Impb inh	KLK7 zymogen act	Runt-CBFb FRET	YIC FRET counter
Cc1ccsc1C(=O)N1CCC1(C)C(=O)NCC(C)(C)C (centres undefined)	nt	nt	nt	i	nt	nt
CCOCCCNC(=S)N1CCCC(c2nc3ccc(C)cc3[nH]2)C1 (centres undefined)	i	i	i	i	i	nt
CSc1ccc(C=Nn2c(-c3cc(C)[nH]n3)n[nH]c2=S)cc1	nt	nt	nt	i	nt	nt
N#Cc1c(N)[nH]c(=S)c(C#N)c1-c1ccccc1	i	i	30.6	i	i	i
Cc1cc(C)c(S(=O)(=O)N(C)CC(N)=O)c(C)c1	i	i	17.3	i	i	i
CCCSc1nnc(-c2c[nH]c3ccccc23)n1C	i	i	i	i	i	nt
Cc1ccc(Cn2ccc(NC(=O)c3noc4c3CCc3ccccc3-4)n2)cc1	i	i	33	i	i	i
C=CCn1c(NC(=O)c2ccco2)c(S(=O)(=O)c2ccccc2)c2nc3ccccc3nc21	nt	i	nt	nt	i	nt
CCc1ccc(C(=O)c2cc3ccc(O)cc3oc2=O)cc1	i	nt	44.9	i	nt	10.9
COc1ccc2c(c1)CCc1c(C(=O)Nc3ccn(Cc4ccc(C)cc4)n3)noc1-2	i	i	i	i	i	nt
Cc1nc2ccccc2c(=O)n1Cc1ccco1	i	i	i	i	i	nt
COc1ccc2cc(C(C)=O)c(=O)oc2c1	i	61.8	18.5	i	i	34.6
N#CC1=C(N)OC2=C(CCc3ccccc32)C1c1ccccc1 (centres undefined)	i	i	17.8	i	i	i
CSc1nc(-c2ccc(N(C)C)cc2)c(C#N)c(=O)n1C	i	85.4	16.9	i	i	9.42
Cc1c(C#N)c(N)nc2c3c(sc12)NC(=O)CC3c1ccc(Cl)cc1 (centres undefined)	i	i	i	i	i	nt
COc1cc(NC(=O)Cn2ncc(Cl)c(Cl)c2=O)c(C)cc1[N+](=O)[O-]	i	i	27	i	i	i
N/C(=N\NC(=O)c1ccccc1)c1cc2ccccc2oc1=O	i	i	?	i	i	nt
O=C(Nc1ccccc1)c1ccc2ccccc2n1	i	i	i	i	i	nt
CC(C)(C)n1nnnc1C(c1ccccc1)N1CCN(c2ccc(C(F)(F)F)cn2)CC1 (centres undefined)	nt	nt	nt	i	nt	nt
CCS(=O)(=O)c1nc(S(=O)(=O)c2ccc(C)cc2)c(NCc2ccccn2)s1	i	i	16.4	i	i	i
Cc1ccc(-c2nc3cc(N)ccc3o2)cc1	i	i	20.5	i	i	i
Cc1ccc2cc(C#N)c(N3CCCN(C(=O)C4CCCO4)CC3)nc2c1 (centres undefined)	i	i	18	i	i	26
CC1(C(=O)NS(=O)(=O)C2CC2)CCCN(C(=O)c2ccccc2OC(F)(F)F)C1 (centres undefined)	nt	nt	nt	i	nt	nt
O=C(OCC(=O)N1CCCC1)c1cc(F)c(F)cc1Cl	i	nt	i	i	nt	nt
O=C(NC1CC1)c1ccc2c(Cl)c3c(nc2c1)CCCC3	i	i	17	i	i	i
SMILES	MEX-5 binding	Runt-SMMHC FRET	RanGTP-Impb inh	KLK7 zymogen act	Runt-CBFb FRET	YIC FRET counter
COc1ccccc1N=C(C)C1=C(O)CC(c2ccccc2)CC1=O (centres undefined)	i	i	20.0	i	i	i
O=C(Cc1c[nH]c2ccccc12)NCc1ccco1	i	i	i	i	i	nt
CCOC(=O)c1c(NC(=O)c2cccc(N3C(=O)CCC3=O)c2)sc2c1CCN(CC)C2	i	nt	21	i	nt	i
CC1(C)CCC[C@]2(C)[C@H]3CC(=O)O[C@]3(C)CC[C@@H]12	i	nt	21.0	i	nt	i
CN(C)C=Nc1ccc(Cl)c(Cl)c1	i	i	i	i	i	nt
COC(=O)C1=C(O)/C(=C\c2cc(C)n(-c3ccccc3F)c2C)N=C1C	i	i	i	i	nt	nt
O=C(O)c1ccc(Nc2ccc([N+](=O)[O-])c3nonc23)cc1	i	nt	i	i	nt	nt
CCOC(=O)C1=C(C)NC2=C(C(=O)C(C(=O)OCC)C(c3ccc(OC)cc3)C2)C1c1ccccn1 (centres undefined)	i	74.7	18.0	i	i	27.5
Cc1ccc2cc(C#N)c(N3CCCN(C(=S)NCCCN(C)C)CC3)nc2c1	i	nt	19	i	nt	25
COC(=O)/C(C#N)=C/c1c(N2CCN(c3ccccc3)CC2)nc2c(C)cccn2c1=O	i	nt	i	i	nt	nt
CCN(CC)c1ccc(/C=N/NC(=O)c2ccc3nc[nH]c3c2)c(O)c1	i	61.7	37.8	nt	i	13.3
